Among the data in ChEMBL document CHEMBL1150419, “Structure-activity relationships of a peptide inhibitor of the human FcRn:human IgG interaction” (Bioorg Med Chem, 2008) are IC50 and Kd values, retold here.

In assay [1] the target is T1, IgG receptor FcRn large subunit p51 (Homo sapiens, UniProt P55899). In words: Inhibition of human IgG binding to soluble human FcRn by ELISA. The procedure, abridged: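 Biotinylated soluble human FcRn immobilized on neutravidin plates, incubated with hIgG (3 nM, constant) and peptide at varying concentrations for 2 h at 37 °C. After washing, bound hIgG detected with peroxidase-conjugated hIgG-specific Fab fragments.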
T1 sequence (P55899 whole entry, the tested form may be a part): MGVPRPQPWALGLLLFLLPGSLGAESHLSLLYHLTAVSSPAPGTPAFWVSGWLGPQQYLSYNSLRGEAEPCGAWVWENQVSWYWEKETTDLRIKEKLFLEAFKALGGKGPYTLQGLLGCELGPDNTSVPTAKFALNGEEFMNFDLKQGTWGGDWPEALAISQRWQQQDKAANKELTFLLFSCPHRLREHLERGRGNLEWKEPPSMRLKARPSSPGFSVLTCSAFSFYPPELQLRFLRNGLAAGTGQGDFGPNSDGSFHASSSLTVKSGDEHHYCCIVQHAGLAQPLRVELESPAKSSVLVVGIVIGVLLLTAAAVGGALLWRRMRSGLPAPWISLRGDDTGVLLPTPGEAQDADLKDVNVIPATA
(In general: ELISA stands for enzyme-linked immunosorbent assay.)

The target of assay [2] is T1, IgG receptor FcRn large subunit p51. The assay is described as follows: Binding affinity to human FcRn at pH 6 by surface plasmon resonance assay. The essentials: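 Soluble human FcRn coupled to the dextran surface of a CM5 chip; peptide dilutions flowed over the chip. The equilibrium response at each dilution was plotted against concentration and fitted to a steady-state affinity model to give Kd.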
A general note: In SPR one partner is held on a chip, and binding of the other changes the refractive index at the surface.

For orientation: IC50 means the concentration that gives 50% inhibition. Low values mean greater potency, high ones weaker potency. A word on the Kd: it is a measure of binding affinity in units of concentration. The molecule `CC(C)C[C@H](NC(=O)[C@@H](C)NC(=O)[C@@H](C)NC(=O)[C@H](Cc1ccccc1)NC(=O)[C@H](Cc1cnc[nH]1)NC(=O)CNC(=O)[C@@H](NC(=O)[C@H](CS)NC(=O)[C@H](Cc1ccccc1)NC(=O)[C@H](CCCN=C(N)N)NC(=O)[C@@H](N)CCC(N)=O)[C@@H](C)O)C(=O)N[C@@H](Cc1ccc(O)cc1)C(=O)N1CCC[C@H]1C(=O)N[C@@H](CS)C(=O)N[C@@H](CC(N)=O)C(=O)NCC(=O)N1CCC[C@H]1C(=O)O` showed an IC50 in assay [1] of 69 µM. This molecule yielded a Kd in assay [2] of 22 µM.

In the case of `CC(C)C[C@H](NC(=O)CNC(=O)CNC(=O)[C@H](Cc1ccccc1)NC(=O)[C@H](Cc1cnc[nH]1)NC(=O)[C@@H](C)NC(=O)[C@@H](NC(=O)[C@H](CS)NC(=O)[C@H](Cc1ccccc1)NC(=O)[C@H](CCCN=C(N)N)NC(=O)[C@@H](N)CCC(N)=O)[C@@H](C)O)C(=O)N[C@@H](Cc1ccc(O)cc1)C(=O)N1CCC[C@H]1C(=O)N[C@@H](CS)C(=O)N[C@@H](CC(N)=O)C(=O)NCC(=O)N1CCC[C@H]1C(=O)O`, the IC50 in assay [1] was > 125 µM. Further, in assay [2], the Kd is > 250 µM.

Consider `CC(C)C[C@H](NC(=O)CNC(=O)CNC(=O)[C@H](Cc1ccccc1)NC(=O)[C@H](C)NC(=O)CNC(=O)[C@@H](NC(=O)[C@H](CS)NC(=O)[C@H](Cc1ccccc1)NC(=O)[C@H](CCCNC(=N)N)NC(=O)[C@@H](N)CCC(N)=O)[C@@H](C)O)C(=O)N[C@@H](Cc1ccc(O)cc1)C(=O)N1CCC[C@H]1C(=O)N[C@@H](CS)C(=O)N[C@@H](CC(N)=O)C(=O)NCC(=O)N1CCC[C@H]1C(=O)O`, for which the IC50 in assay [1] was > 125 µM. In addition, the Kd in assay [2] was > 250 µM.

`CC(C)C[C@@H](C(=O)N[C@@H](Cc1ccc(O)cc1)C(=O)N1CCC[C@H]1C(=O)N[C@@H](CS)C(=O)N[C@@H](CC(N)=O)C(=O)NCC(=O)N1CCC[C@H]1C(=O)O)N(C)C(=O)CNC(=O)[C@@H](C)NC(=O)[C@H](Cc1ccccc1)NC(=O)[C@H](Cc1cnc[nH]1)NC(=O)CNC(=O)[C@@H](NC(=O)[C@@H](NC(=O)[C@H](Cc1ccccc1)NC(=O)[C@H](CCCNC(=N)N)NC(=O)[C@@H](N)CCC(N)=O)C(C)(C)S)[C@@H](C)O` had an IC50 in assay [1] of 3.2 µM. Also, the Kd in assay [2] is 0.23 µM.

In turn, `CC(C)C[C@H](NC(=O)CN(C)C(=O)CNC(=O)[C@H](Cc1ccccc1)NC(=O)[C@H](Cc1cnc[nH]1)NC(=O)CNC(=O)[C@@H](NC(=O)[C@@H](NC(=O)[C@H](Cc1ccccc1)NC(=O)[C@@H](N)CCCNC(=N)N)C(C)(C)S)[C@@H](C)O)C(=O)N[C@@H](Cc1ccc(O)cc1)C(=O)N1CCC[C@H]1C(=O)N[C@@H](CS)C(=O)O` returned an IC50 in assay [1] of 1 µM. For the same molecule, the Kd in assay [2] is 0.058 µM.

On to `CC(C)C[C@@H](C(=O)N[C@@H](Cc1ccc(O)cc1)C(=O)N1CCC[C@H]1C(=O)N[C@@H](CS)C(=O)O)N(C)C(=O)CNC(=O)CNC(=O)[C@H](Cc1ccccc1)NC(=O)[C@H](Cc1cnc[nH]1)NC(=O)CNC(=O)[C@@H](NC(=O)[C@@H](NC(=O)[C@H](Cc1ccccc1)NC(=O)[C@@H](N)CCCN=C(N)N)C(C)(C)S)[C@@H](C)O`, for which, in assay [1], the IC50 was 2.1 µM. Moreover, in assay [2], the Kd worked out at 0.059 µM.

`CC(C)C[C@H](NC(=O)CNC(=O)[C@H](C)NC(=O)[C@H](Cc1ccccc1)NC(=O)[C@H](Cc1cnc[nH]1)NC(=O)CNC(=O)[C@@H](NC(=O)[C@H](CS)NC(=O)[C@H](Cc1ccccc1)NC(=O)[C@H](CCCNC(=N)N)NC(=O)[C@@H](N)CCC(N)=O)[C@@H](C)O)C(=O)N[C@@H](Cc1ccc(O)cc1)C(=O)N1CCC[C@H]1C(=O)N[C@@H](CS)C(=O)N[C@@H](CC(N)=O)C(=O)NCC(=O)N1CCC[C@H]1C(=O)O`: the IC50 in assay [1] is > 125 µM. The molecule also returned a Kd in assay [2] of 230 µM.

`CC(C)C[C@H](NC(=O)[C@@H](C)NC(=O)CNC(=O)[C@H](Cc1ccccc1)NC(=O)[C@H](Cc1cnc[nH]1)NC(=O)CNC(=O)[C@@H](NC(=O)[C@@H](NC(=O)[C@H](Cc1ccccc1)NC(=O)[C@H](CCCN=C(N)N)NC(=O)[C@@H](N)CCC(N)=O)C(C)(C)S)[C@@H](C)O)C(=O)N[C@@H](Cc1ccc(O)cc1)C(=O)N1CCC[C@H]1C(=O)N[C@@H](CS)C(=O)N[C@@H](CC(N)=O)C(=O)NCC(=O)N1CCC[C@H]1C(=O)O`: the concentration for half-maximal inhibition (IC50) in assay [1] turned out to be 2 µM. The molecule further came in with a Kd in assay [2] of 0.48 µM.

In turn, `CC(C)C[C@H](NC(=O)CNC(=O)CNC(=O)[C@H](Cc1ccccc1)NC(=O)[C@H](Cc1cnc[nH]1)NC(=O)CNC(=O)[C@@H](NC(=O)[C@H](CS)NC(=O)[C@H](Cc1ccccc1)NC(=O)[C@H](CCCNC(=N)N)NC(=O)[C@@H](N)CCC(N)=O)[C@@H](C)O)C(=O)N[C@@H](Cc1ccc(O)cc1)C(=O)N1CCC[C@H]1C(=O)N[C@@H](CS)C(=O)N[C@@H](CC(N)=O)C(=O)NCC(=O)N1CCC[C@H]1C(=O)O` yielded an IC50 in assay [1] of 40 µM. Moreover, binding in assay [2] was characterised by a dissociation constant (Kd) of 5.1 µM.

In assay [1], `CC(C)C[C@@H](C(=O)N[C@@H](Cc1ccc(O)cc1)C(=O)N1CCC[C@H]1C(=O)N[C@@H](CS)C(=O)N[C@@H](CC(N)=O)C(=O)NCC(=O)N1CCC[C@H]1C(=O)O)N(C)C(=O)CNC(=O)[C@@H](Cc1ccccc1)NC(=O)[C@H](Cc1ccccc1)NC(=O)[C@H](Cc1cnc[nH]1)NC(=O)CNC(=O)[C@@H](NC(=O)[C@@H](NC(=O)[C@H](Cc1ccccc1)NC(=O)[C@H](CCCNC(=N)N)NC(=O)[C@@H](N)CCC(N)=O)C(C)(C)S)[C@@H](C)O` had an IC50 of 1.3 µM. The same molecule came in with a Kd in assay [2] of 0.24 µM.

`CC(C)C[C@H](NC(=O)CNC(=O)CNC(=O)[C@H](Cc1ccccc1)NC(=O)[C@H](Cc1cnc[nH]1)NC(=O)CNC(=O)[C@@H](NC(=O)[C@H](CS)NC(=O)[C@H](Cc1ccccc1)NC(=O)[C@H](CCCN=C(N)N)NC(=O)[C@@H](N)CCC(N)=O)[C@@H](C)O)C(=O)N[C@@H](Cc1ccc(O)cc1)C(=O)N1CCC[C@H]1C(=O)N[C@H](CCS)C(=O)N[C@@H](CC(N)=O)C(=O)NCC(=O)N1CCC[C@H]1C(=O)O`: the IC50 in assay [1] is 21 µM. In addition, binding in assay [2] was characterised by a dissociation constant (Kd) of 3.9 µM.

`CC(C)C[C@H](NC(=O)CNC(=O)CNC(=O)[C@H](Cc1ccccc1)NC(=O)[C@H](Cc1cnc[nH]1)NC(=O)CNC(=O)[C@@H](NC(=O)[C@H](CS)NC(=O)[C@H](Cc1ccccc1)NC(=O)[C@H](C)NC(=O)[C@@H](N)CCC(N)=O)[C@@H](C)O)C(=O)N[C@@H](Cc1ccc(O)cc1)C(=O)N1CCC[C@H]1C(=O)N[C@@H](CS)C(=O)N[C@@H](CC(N)=O)C(=O)NCC(=O)N1CCC[C@H]1C(=O)O` showed an IC50 in assay [1] of 23 µM. Further, in assay [2], the affinity, expressed as Kd, was 7.7 µM.

`CC(C)C[C@H](NC(=O)CNC(=O)C(C)(C)NC(=O)[C@H](Cc1ccccc1)NC(=O)[C@H](Cc1cnc[nH]1)NC(=O)CNC(=O)[C@@H](NC(=O)[C@@H](NC(=O)[C@H](Cc1ccccc1)NC(=O)[C@H](CCCNC(=N)N)NC(=O)[C@@H](N)CCC(N)=O)C(C)(C)S)[C@@H](C)O)C(=O)N[C@@H](Cc1ccc(O)cc1)C(=O)N1CCC[C@H]1C(=O)N[C@@H](CS)C(=O)N[C@@H](CC(N)=O)C(=O)NCC(=O)N1CCC[C@H]1C(=O)O` had an IC50 in assay [1] of 17 µM. In addition, in assay [2], binding was put at a Kd of 5.2 µM.

As for `CC(C)C[C@H](NC(=O)CNC(=O)CNC(=O)[C@H](Cc1ccccc1)NC(=O)[C@H](Cc1cnc[nH]1)NC(=O)CNC(=O)[C@@H](NC(=O)[C@@H](NC(=O)[C@H](Cc1ccccc1)NC(=O)[C@H](CCCN=C(N)N)NC(=O)[C@@H](N)CCC(N)=O)C(C)(C)S)[C@@H](C)O)C(=O)N[C@@H](Cc1ccc(O)cc1)C(=O)N1CCC[C@H]1C(=O)N[C@H](C(=O)N[C@@H](CC(N)=O)C(=O)NCC(=O)N1CCC[C@H]1C(=O)O)C(C)(C)S`, the IC50 in assay [1] is 2 µM. Moreover, the affinity in assay [2], expressed as Kd, was 0.37 µM.

Take `CC(C)C[C@H](NC(=O)CNC(=O)CNC(=O)[C@H](Cc1ccccc1)NC(=O)[C@H](Cc1cnc[nH]1)NC(=O)[C@H](C)NC(=O)[C@@H](NC(=O)[C@H](CS)NC(=O)[C@H](Cc1ccccc1)NC(=O)[C@H](CCCNC(=N)N)NC(=O)[C@@H](N)CCC(N)=O)[C@@H](C)O)C(=O)N[C@@H](Cc1ccc(O)cc1)C(=O)N1CCC[C@H]1C(=O)N[C@@H](CS)C(=O)N[C@@H](CC(N)=O)C(=O)NCC(=O)N1CCC[C@H]1C(=O)O`: the IC50 in assay [1] is > 125 µM. Further, the Kd in assay [2] is > 250 µM.

Turning to `CC(C)C[C@H](NC(=O)[C@@H]1CCCN1C(=O)[C@H]1CCCN1C(=O)[C@H](Cc1ccccc1)NC(=O)[C@H](Cc1cnc[nH]1)NC(=O)CNC(=O)[C@@H](NC(=O)[C@@H](NC(=O)[C@H](Cc1ccccc1)NC(=O)[C@H](CCCN=C(N)N)NC(=O)[C@@H](N)CCC(N)=O)C(C)(C)S)[C@@H](C)O)C(=O)N[C@@H](Cc1ccc(O)cc1)C(=O)N1CCC[C@H]1C(=O)N[C@@H](CS)C(=O)N[C@@H](CC(N)=O)C(=O)NCC(=O)N1CCC[C@H]1C(=O)O`, in assay [1], the IC50 was > 250 µM. Besides, in assay [2], the Kd is > 100 µM.

As to `CC(C)C[C@H](NC(=O)CNC(=O)CNC(=O)[C@H](Cc1ccccc1)NC(=O)[C@H](Cc1cnc[nH]1)NC(=O)CNC(=O)[C@@H](NC(=O)[C@H](CS)NC(=O)[C@H](Cc1ccccc1)NC(=O)[C@H](CCCN=C(N)N)NC(=O)[C@@H](N)CCC(N)=O)[C@@H](C)O)C(=O)N[C@@H](Cc1ccc(O)cc1)C(=O)N1CCC[C@H]1C(=O)N[C@@H](CS)C(=O)N[C@@H](C)C(=O)NCC(=O)N1CCC[C@H]1C(=O)O`, the IC50 in assay [1] turned out to be 30 µM. In assay [2], this molecule came in with a dissociation constant Kd of 8 µM.

As for `CC(C)C[C@H](NC(=O)[C@H]1CCCN1C(=O)[C@@H](Cc1ccccc1)NC(=O)[C@H](Cc1ccccc1)NC(=O)[C@H](Cc1cnc[nH]1)NC(=O)CNC(=O)[C@@H](NC(=O)[C@@H](NC(=O)[C@H](Cc1ccccc1)NC(=O)[C@H](CCCN=C(N)N)NC(=O)[C@@H](N)CCC(N)=O)C(C)(C)S)[C@@H](C)O)C(=O)N[C@@H](Cc1ccc(O)cc1)C(=O)N1CCC[C@H]1C(=O)N[C@@H](CS)C(=O)N[C@@H](CC(N)=O)C(=O)NCC(=O)N1CCC[C@H]1C(=O)O`, the IC50 in assay [1] was determined as 5.9 µM. In assay [2], this molecule gave a Kd of 0.72 µM.

`CC(C)C[C@@H](C(=O)N[C@@H](Cc1ccc(O)cc1)C(=O)N1CCC[C@H]1C(=O)N[C@@H](CS)C(=O)N[C@@H](CC(N)=O)C(=O)NCC(=O)N1CCC[C@H]1C(=O)O)N(C)C(=O)CNC(=O)CNC(=O)[C@H](Cc1ccccc1)NC(=O)[C@H](Cc1cnc[nH]1)NC(=O)CNC(=O)[C@@H](NC(=O)[C@@H](NC(=O)[C@H](Cc1ccccc1)NC(=O)[C@H](CCCN=C(N)N)NC(=O)[C@@H](N)CCC(N)=O)C(C)(C)S)[C@@H](C)O`: the IC50 in assay [1] is 1.6 µM. Moreover, binding in assay [2] was characterised by a dissociation constant (Kd) of 0.086 µM.
